This note sets out measurements from ChEMBL document CHEMBL1141179 (J Med Chem, 2005).

The target in test [1] is Somatostatin receptor type 3 (Homo sapiens, UniProt P32745). Nature of the test: Inhibition of 125I-[Leu8,D-Trp22,Tyr25]SRIF-28 binding to human somatostatin receptor type 3. In short, it runs like this: (§1)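 Human sst2 or sst3 receptor stably expressed in CCL39 cells. 20 µm cryostat sections of cell membrane pellets were used for autoradiographic binding. IC50 (nM) came from competitive displacement. Values are mean ± SEM when N ≥ 3; otherwise mean with single values.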
Somatostatin receptor type 3, sequence (P32745 whole entry): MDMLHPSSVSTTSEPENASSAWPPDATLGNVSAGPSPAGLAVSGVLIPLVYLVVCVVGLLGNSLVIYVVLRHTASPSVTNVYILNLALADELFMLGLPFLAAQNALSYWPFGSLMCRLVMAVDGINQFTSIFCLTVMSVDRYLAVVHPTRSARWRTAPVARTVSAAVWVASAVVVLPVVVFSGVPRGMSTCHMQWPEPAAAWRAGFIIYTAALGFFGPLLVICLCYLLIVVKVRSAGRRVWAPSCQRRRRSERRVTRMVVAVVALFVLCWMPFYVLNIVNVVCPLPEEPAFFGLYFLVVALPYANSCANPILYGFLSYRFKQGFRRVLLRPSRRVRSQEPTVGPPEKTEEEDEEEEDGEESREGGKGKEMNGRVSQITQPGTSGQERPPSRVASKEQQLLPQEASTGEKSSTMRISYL

Test [2] has as its target Somatostatin receptor type 2 (Homo sapiens, UniProt P30874). Nature of the test: Inhibition of 125I-[Leu8,D-Trp22,Tyr25]SRIF-28 binding to human somatostatin receptor type 2. In short, it runs like this: as §1
The target in test [3] is Somatostatin receptor type 5 (Homo sapiens, UniProt P35346). The test is described as follows: Inhibition of 125I-[Leu8,D-Trp22,Tyr25]SRIF-28 binding to human somatostatin receptor type 5. In short, it runs like this: (§2)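 Human sst1 or sst5 receptor stably expressed in CHO-K1 cells. 20 µm cryostat sections of cell membrane pellets were used for receptor autoradiography. IC50 (nM) came from competitive radioligand displacement. Values are mean ± SEM when N ≥ 3; otherwise mean with single values.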
Somatostatin receptor type 5, sequence (P35346 whole entry): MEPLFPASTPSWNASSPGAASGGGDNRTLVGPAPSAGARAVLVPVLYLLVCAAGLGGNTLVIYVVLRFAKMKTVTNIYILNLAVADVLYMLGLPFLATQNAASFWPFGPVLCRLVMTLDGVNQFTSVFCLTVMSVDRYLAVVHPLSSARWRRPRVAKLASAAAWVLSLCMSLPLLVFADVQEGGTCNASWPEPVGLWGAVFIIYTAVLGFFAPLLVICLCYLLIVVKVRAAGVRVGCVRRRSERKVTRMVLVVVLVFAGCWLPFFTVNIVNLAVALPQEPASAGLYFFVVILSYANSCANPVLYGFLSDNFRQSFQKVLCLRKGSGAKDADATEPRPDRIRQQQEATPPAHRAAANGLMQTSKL

The target of test [4] is Somatostatin receptor type 4 (Homo sapiens, UniProt P31391). The test is described as follows: Inhibition of 125I-[Leu8,D-Trp22,Tyr25]SRIF-28 binding to human somatostatin receptor type 4.
Somatostatin receptor type 4, sequence (P31391 whole entry): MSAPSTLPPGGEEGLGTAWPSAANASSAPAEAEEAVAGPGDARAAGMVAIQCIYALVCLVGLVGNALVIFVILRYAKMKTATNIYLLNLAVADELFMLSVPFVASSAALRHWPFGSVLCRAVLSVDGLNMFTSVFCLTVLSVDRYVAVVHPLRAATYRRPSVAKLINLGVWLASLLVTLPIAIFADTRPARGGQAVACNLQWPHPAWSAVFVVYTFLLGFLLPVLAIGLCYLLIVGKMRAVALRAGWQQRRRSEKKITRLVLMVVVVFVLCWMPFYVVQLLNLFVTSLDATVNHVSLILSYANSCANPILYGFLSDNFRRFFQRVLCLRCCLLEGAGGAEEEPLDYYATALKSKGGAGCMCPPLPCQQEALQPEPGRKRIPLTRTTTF
In test [5] the target is Somatostatin receptor type 1 (Homo sapiens, UniProt P30872). The test is described as follows: Inhibition of 125I-[Leu8,D-Trp22,Tyr25]SRIF-28 binding to human somatostatin receptor type 1. The procedure, abridged:
as §2

Somatostatin receptor type 2, sequence (P30874 whole entry): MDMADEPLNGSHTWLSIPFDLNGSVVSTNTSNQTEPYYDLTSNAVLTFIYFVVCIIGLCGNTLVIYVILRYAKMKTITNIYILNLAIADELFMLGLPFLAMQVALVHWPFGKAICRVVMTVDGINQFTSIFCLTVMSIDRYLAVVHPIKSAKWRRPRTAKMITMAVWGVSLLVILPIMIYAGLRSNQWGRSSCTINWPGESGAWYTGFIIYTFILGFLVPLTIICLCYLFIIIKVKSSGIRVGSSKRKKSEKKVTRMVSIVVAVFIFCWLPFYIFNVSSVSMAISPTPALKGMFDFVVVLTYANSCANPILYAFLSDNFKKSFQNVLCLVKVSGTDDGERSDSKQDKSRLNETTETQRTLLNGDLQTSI
Somatostatin receptor type 1, sequence (P30872 whole entry): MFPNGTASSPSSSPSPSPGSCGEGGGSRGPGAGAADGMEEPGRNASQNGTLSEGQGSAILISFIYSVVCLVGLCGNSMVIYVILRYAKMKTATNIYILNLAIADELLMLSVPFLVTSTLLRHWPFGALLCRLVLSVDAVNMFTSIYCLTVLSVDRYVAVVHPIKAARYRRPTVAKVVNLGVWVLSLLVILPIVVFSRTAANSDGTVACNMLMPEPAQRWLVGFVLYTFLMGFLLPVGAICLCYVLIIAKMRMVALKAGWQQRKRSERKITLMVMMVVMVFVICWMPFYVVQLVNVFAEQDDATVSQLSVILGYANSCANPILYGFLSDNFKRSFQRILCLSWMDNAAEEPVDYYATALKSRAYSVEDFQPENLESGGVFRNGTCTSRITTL

The IC50 is the concentration that inhibits the measured activity by half. Low values mean greater potency in that assay, high ones weaker potency in that assay. On to `CC(C)NCc1ccc(C[C@@H]2NC(=O)[C@@H](Cc3c[nH]c4ccccc34)NC(=O)[C@@H]3CCC(=O)NCCCC[C@H](NC(=O)[C@H](Cc4ccccc4)NC(=O)[C@H]([C@@H](C)O)NC2=O)C(=O)N[C@@H](CO)C(=O)N[C@H](C(N)=O)CSSC[C@H](NC(=O)[C@@H](N)Cc2ccc(O)cc2)C(=O)N[C@@H](CCCCN)C(=O)N[C@@H](Cc2ccccc2)C(=O)N3)cc1`, for which the IC50 in test [1] is over 1000 nM; in test [2] it was over 1000 nM; in test [3], over 1000 nM; in test [4] it was over 1000 nM; in test [5] it was 181 nM.

For `CC(C)NCc1ccc(C[C@H]2C(=O)N[C@@H]([C@@H](C)O)C(=O)N[C@@H](Cc3ccc(O)c(I)c3)C(=O)N[C@H]3CCCCCCNC(=O)CC[C@H](NC(=O)[C@H](Cc4ccccc4)NC(=O)[C@H](CCCCN)NC(=O)[C@@H](N)CSSC[C@@H](C(=O)O)NC(=O)[C@H](CO)NC3=O)C(=O)N[C@H](Cc3c[nH]c4ccccc34)C(=O)N2C)cc1`, the IC50 is over 1000 nM in test [1]; over 1000 nM in test [2]; over 1000 nM in test [3]; 611 nM in test [4]; 46 nM in test [5].

As to `C[C@@H](O)[C@@H]1NC(=O)[C@H](CCCCN)NC(=O)[C@@H](Cc2c[nH]c3ccccc23)NC(=O)[C@H](Cc2ccccc2)NC(=O)[C@H](Cc2ccccc2)NC(=O)[C@H](CC(N)=O)NC(=O)[C@@H](N)CSSC[C@@H](C(=O)O)NC(=O)[C@H](Cc2ccccc2)NC1=O`, the 50% inhibitory concentration (IC50) in test [1] was found to be 189 nM; in test [2], 95 nM; in test [3], 31 nM; in test [4] it was 1.2 nM; in test [5] it was 59 nM.

On to `CC(C)NCc1ccc(C[C@@H]2NC(=O)[C@@H](Cc3c[nH]c4ccccc34)NC(=O)[C@@H]3CCC(=O)NCCC(=O)NCCC[C@H](NC(=O)[C@H](Cc4ccccc4)NC(=O)[C@H]([C@@H](C)O)NC2=O)C(=O)N[C@@H](CO)C(=O)N[C@H](C(=O)O)CSSC[C@H](NC(=O)[C@@H](N)Cc2ccc(O)cc2)C(=O)N[C@@H](CCCCN)C(=O)N[C@@H](Cc2ccccc2)C(=O)N3)cc1`, for which the half-maximal inhibitory concentration (IC50) in test [1] was over 1000 nM; in test [2], over 1000 nM; in test [3] it was over 1000 nM; in test [4], over 1000 nM; in test [5], 64 nM.

`CC(C)NCc1ccc(C[C@@H]2NC(=O)[C@@H](Cc3c[nH]c4ccccc34)NC(=O)[C@@H]3CCC(=O)NCCCC(=O)NCCCC[C@H](NC(=O)[C@H](Cc4ccccc4)NC(=O)[C@H]([C@@H](C)O)NC2=O)C(=O)N[C@@H](CO)C(=O)N[C@H](C(=O)O)CSSC[C@H](NC(=O)[C@@H](N)Cc2ccc(O)cc2)C(=O)N[C@@H](CCCCN)C(=O)N[C@@H](Cc2ccccc2)C(=O)N3)cc1`: the IC50 is over 1000 nM in test [1]; over 1000 nM in test [2]; over 1000 nM in test [3]; over 1000 nM in test [4]; 274 nM in test [5].

Take `C[C@@H](O)[C@@H]1NC(=O)[C@H](Cc2ccccc2)NC(=O)[C@H]([C@@H](C)O)NC(=O)[C@H](CCCCN)NC(=O)[C@@H](Cc2c[nH]c3ccccc23)NC(=O)[C@H](Cc2ccccc2)NC(=O)[C@H](Cc2ccccc2)NC(=O)[C@@H](N)CSSC[C@@H](C(=O)O)NC1=O`: the half-inhibitory concentration (IC50) in test [1] was determined as 52 nM; in test [2] it was 1.9 nM; in test [3], 43 nM; in test [4], 1 nM; in test [5] it was 197 nM.

Turning to `CC(C)NCc1ccc(C[C@H]2C(=O)N[C@@H]([C@@H](C)O)C(=O)N[C@@H](Cc3ccc(O)c(I)c3)C(=O)N[C@H]3CCCCNC(=O)CC[C@H](NC(=O)[C@H](Cc4ccccc4)NC(=O)[C@H](CCCCN)NC(=O)[C@@H](N)CSSC[C@@H](C(=O)O)NC(=O)[C@H](CO)NC3=O)C(=O)N[C@H](Cc3c[nH]c4ccccc34)C(=O)N2C)cc1`, the concentration for half-maximal inhibition (IC50) was 254 nM in test [1]; over 1000 nM in test [2]; over 1000 nM in test [3]; over 1000 nM in test [4]; 14 nM in test [5].

Take `CC(C)NCc1ccc(C[C@@H]2NC(=O)[C@@H](Cc3c[nH]c4ccccc34)NC(=O)[C@@H]3CCC(=O)NCCCC[C@H](NC(=O)[C@H](Cc4ccc(O)cc4)NC(=O)[C@H]([C@@H](C)O)NC2=O)C(=O)N[C@@H](CO)C(=O)N[C@H](C(N)=O)CSSC[C@H](N)C(=O)N[C@@H](CCCCN)C(=O)N[C@@H](Cc2ccccc2)C(=O)N3)cc1`: the IC50 in test [1] is over 1000 nM; in test [2] it was over 1000 nM; in test [3] it was over 1000 nM; in test [4] it was over 1000 nM; in test [5] it was 18 nM.

Take `C[C@@H](O)[C@@H]1NC(=O)[C@H](Cc2ccccc2)NC(=O)[C@H]([C@@H](C)O)NC(=O)[C@H](CCCCN)NC(=O)[C@@H](Cc2c[nH]c3ccccc23)NC(=O)[C@H](Cc2ccccc2)NC(=O)[C@H](Cc2ccccc2)NC(=O)[C@H](CC(N)=O)NC(=O)[C@@H](N)CSSC[C@@H](C(=O)O)NC1=O`: the IC50 amounted to 11 nM in test [1]; 5 nM in test [2]; 9.5 nM in test [3]; 1.4 nM in test [4]; 112 nM in test [5].

In the case of `CC(C)NCc1ccc(C[C@@H]2NC(=O)[C@@H](Cc3c[nH]c4ccccc34)NC(=O)[C@@H]3CCC(=O)NCCC(=O)NCC[C@H](NC(=O)[C@H](Cc4ccccc4)NC(=O)[C@H]([C@@H](C)O)NC2=O)C(=O)N[C@@H](CO)C(=O)N[C@H](C(=O)O)CSSC[C@H](NC(=O)[C@@H](N)Cc2ccc(O)cc2)C(=O)N[C@@H](CCCCN)C(=O)N[C@@H](Cc2ccccc2)C(=O)N3)cc1`, the 50% inhibitory concentration (IC50) in test [1] was over 1000 nM; in test [2], over 1000 nM; in test [3], over 1000 nM; in test [4], over 1000 nM; in test [5], 74 nM.

Take `CC(C)NCc1ccc(C[C@H]2C(=O)N[C@@H]([C@@H](C)O)C(=O)N[C@@H](Cc3ccc(O)c(I)c3)C(=O)N[C@@H]3CCCCCCNC(=O)CC[C@H](NC(=O)[C@H](Cc4ccccc4)NC(=O)[C@H](CCCCN)NC(=O)[C@@H](N)CSSC[C@@H](C(=O)O)NC(=O)[C@H](CO)NC3=O)C(=O)N[C@H](Cc3c[nH]c4ccccc34)C(=O)N2C)cc1`: the IC50 in test [1] is over 1000 nM; in test [2], over 1000 nM; in test [3] it was over 1000 nM; in test [4], 215 nM; in test [5], 620 nM.

As to `CC(C)NCc1ccc(C[C@@H]2NC(=O)[C@@H](Cc3c[nH]c4ccccc34)NC(=O)[C@@H](NC(=O)[C@@H](N)Cc3ccccc3)CCC(=O)NCCCC[C@@H](C(=O)N[C@@H](CO)C(=O)O)NC(=O)[C@H](Cc3ccccc3)NC(=O)[C@H]([C@@H](C)O)NC2=O)cc1`, the IC50 in test [1], in test [2], in test [3], in test [4] and in test [5] was over 1000 nM each time.

For `CC(C)NCc1ccc(C[C@@H]2NC(=O)[C@@H](Cc3c[nH]c4ccccc34)NC(=O)[C@@H]3CCC(=O)NCCCC(=O)NCCC[C@H](NC(=O)[C@H](Cc4ccccc4)NC(=O)[C@H]([C@@H](C)O)NC2=O)C(=O)N[C@@H](CO)C(=O)N[C@H](C(=O)O)CSSC[C@H](NC(=O)[C@@H](N)Cc2ccc(O)cc2)C(=O)N[C@@H](CCCCN)C(=O)N[C@@H](Cc2ccccc2)C(=O)N3)cc1`, the IC50 is over 1000 nM in test [1]; over 1000 nM in test [2]; over 1000 nM in test [3]; over 1000 nM in test [4]; 167 nM in test [5].

Take `C[C@@H](O)[C@@H]1NC(=O)[C@H](Cc2ccccc2)NC(=O)[C@H]([C@@H](C)O)NC(=O)[C@H](CCCCN)NC(=O)[C@@H](Cc2c[nH]c3ccccc23)NC(=O)[C@H](Cc2ccccc2)NC(=O)[C@H](Cc2ccccc2)NC(=O)[C@@H](N)CSSC[C@@H](C(=O)O)NC(=O)[C@H](CO)NC1=O`: the IC50 in test [1] was found to be 222 nM; in test [2], 28 nM; in test [3] it was 8.6 nM; in test [4] it was 3.3 nM; in test [5], 79 nM.

Take `CC(C)NCc1ccc(C[C@@H]2NC(=O)[C@@H](Cc3c[nH]c4ccccc34)NC(=O)[C@@H]3CCC(=O)NCCCC[C@H](NC(=O)[C@H](Cc4ccccc4)NC(=O)[C@H]([C@@H](C)O)NC2=O)C(=O)N[C@@H](CO)C(=O)N[C@H](C(=O)O)CSSC[C@H](NC(=O)[C@@H](N)Cc2ccc(O)c(I)c2)C(=O)N[C@@H](CCCCN)C(=O)N[C@@H](Cc2ccccc2)C(=O)N3)cc1`: the IC50 in test [1] is over 1000 nM; in test [2] it was over 1000 nM; in test [3] it was over 1000 nM; in test [4] it was over 1000 nM; in test [5] it was 89 nM.

For `CC(C)NCc1ccc(C[C@@H]2NC(=O)[C@@H](Cc3c[nH]c4ccccc34)NC(=O)[C@@H]3CCC(=O)NCCCC(=O)NCC[C@H](NC(=O)[C@H](Cc4ccccc4)NC(=O)[C@H]([C@@H](C)O)NC2=O)C(=O)N[C@@H](CO)C(=O)N[C@H](C(=O)O)CSSC[C@H](NC(=O)[C@@H](N)Cc2ccc(O)cc2)C(=O)N[C@@H](CCCCN)C(=O)N[C@@H](Cc2ccccc2)C(=O)N3)cc1`, the 50% inhibitory concentration (IC50) in test [1] was over 1000 nM; in test [2] it was over 1000 nM; in test [3] it was over 1000 nM; in test [4], over 1000 nM; in test [5], 61 nM.

For `CC(C)NCc1ccc(C[C@@H]2NC(=O)C(Cc3c[nH]c4ccccc34)NC(=O)[C@H](Cc3ccccc3)NC(=O)[C@@H](Cc3ccccc3)NC(=O)[C@H](NC(=O)[C@@H](N)Cc3ccc(O)cc3)CSSC[C@@H](C(=O)O)NC(=O)[C@@H]([C@@H](C)O)NC(=O)[C@H](Cc3ccccc3)NC(=O)[C@@H]([C@@H](C)O)NC2=O)cc1` (stereo in doubt), the IC50 in test [1] was 445 nM; in test [2] it was over 1000 nM; in test [4], over 1000 nM; in test [5] it was 720 nM.
